≈ marks a conversion by molar mass, not a printed value.
Columns and labels:
Porphyromonas = experiment: Antimicrobial activity against Porphyromonas isolated from canine periodontal pockets after 48 hrs by agar dilution method; assay type: functional
In short: (§1)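 Isolates came from canine periodontal pockets (2004–2006, six countries; dogs without antimicrobials for ≥4 weeks), cultured anaerobically at 35 ± 1°C and identified by Biolog. MICs were found by CLSI M11-A6 agar dilution on brucella blood agar with hemin and vitamin K, using a multipoint inoculator under strict anaerobiosis for up to 48 h. QC strains were B. fragilis ATCC 25285 and E. lentum ATCC 43055.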

[1] = tested on: Porphyromonas asaccharolytica; experiment: Antimicrobial activity against Porphyromonas asaccharolyticus isolated from canine periodontal pockets after 48 hrs by agar dilution method; assay type: functional; in short: as §1
[2] = tested on: Porphyromonas circumdentaria; experiment: Antimicrobial activity against Porphyromonas circumdentaria isolated from canine periodontal pockets after 48 hrs by agar dilution method; assay type: functional; in short: as §1
Porphyromonas levii = experiment: Antimicrobial activity against Porphyromonas levii isolated from canine periodontal pockets after 48 hrs by agar dilution method; assay type: functional; in short: as §1
Porphyromonas macacae [3] = experiment: Antimicrobial activity against Porphyromonas macacae isolated from canine periodontal pockets after 48 hrs by agar dilution method; assay type: functional; in short: as §1
Porphyromonas macacae [4] = experiment: Antimicrobial activity against Porphyromonas salivosa isolated from canine periodontal pockets after 48 hrs by agar dilution method; assay type: functional; in short: as §1
Prevotella buccae = experiment: Antimicrobial activity against Prevotella buccae isolated from canine periodontal pockets after 48 hrs by agar dilution method; assay type: functional; conditions: Segatella buccae; in short: as §1
Prevotella corporis = experiment: Antimicrobial activity against Prevotella corporis isolated from canine periodontal pockets after 48 hrs by agar dilution method; assay type: functional; in short: as §1
Prevotella denticola = experiment: Antimicrobial activity against Prevotella denticola isolated from canine periodontal pockets after 48 hrs by agar dilution method; assay type: functional; in short: as §1
Prevotella disiens = experiment: Antimicrobial activity against Prevotella disiens isolated from canine periodontal pockets after 48 hrs by agar dilution method; assay type: functional; in short: as §1
[5] = tested on: Bacteroides heparinolyticus; experiment: Antimicrobial activity against Bacteroides heparinolyticus isolated from canine periodontal pockets after 48 hrs by agar dilution method; assay type: functional; conditions: Prevotella heparinolytica; in short: as §1
Prevotella intermedia = experiment: Antimicrobial activity against Prevotella intermedia isolated from canine periodontal pockets after 48 hrs by agar dilution method; assay type: functional; in short: as §1
Hoylesella loescheii = experiment: Antimicrobial activity against Prevotella loescheii isolated from canine periodontal pockets after 48 hrs by agar dilution method; assay type: functional; in short: as §1
Prevotella nigrescens = experiment: Antimicrobial activity against Prevotella nigrescens isolated from canine periodontal pockets after 48 hrs by agar dilution method; assay type: functional; in short: as §1
Hoylesella oralis = experiment: Antimicrobial activity against Prevotella oralis isolated from canine periodontal pockets after 48 hrs by agar dilution method; assay type: functional; in short: as §1
Prevotella oris = experiment: Antimicrobial activity against Prevotella oris isolated from canine periodontal pockets after 48 hrs by agar dilution method; assay type: functional; conditions: Segatella oris; in short: as §1
Prevotella oulorum = experiment: Antimicrobial activity against Prevotella oulorum isolated from canine periodontal pockets after 48 hrs by agar dilution method; assay type: functional; conditions: Segatella oulorum; in short: as §1
[6] = tested on: Bacteroides zoogleoformans; experiment: Antimicrobial activity against Bacteroides zoogleoformans isolated from canine periodontal pockets after 48 hrs by agar dilution method; assay type: functional; in short: as §1
Prevotella sp. = experiment: Antimicrobial activity against Prevotella sp. isolated from canine periodontal pockets after 48 hrs by agar dilution method; assay type: functional; in short: as §1
Porphyromonas gingivalis = experiment: Antimicrobial activity against Porphyromonas gingivalis isolated from canine periodontal pockets after 48 hrs by agar dilution method

Compound	MIC50 [1]	MIC90 [1]	MIC50 [2]	MIC90 [2]	MIC50 (Porphyromonas levii)	MIC90 (Porphyromonas levii)	MIC50 (Porphyromonas macacae [3])	MIC90 (Porphyromonas macacae [3])	MIC50 (Porphyromonas macacae [4])	MIC90 (Porphyromonas macacae [4])	MIC (Prevotella buccae)	MIC50 (Prevotella corporis)	MIC90 (Prevotella corporis)	MIC50 (Prevotella denticola)	MIC50 (Prevotella disiens)	MIC50 [5]	MIC90 [5]	MIC50 (Prevotella intermedia)	MIC (Hoylesella loescheii)	MIC50 (Prevotella nigrescens)	also measured
NC1CCN(c2c(F)cc3c(=O)c(C(=O)O)cn(C4CC4)c3c2Cl)C1 (configuration not stated) [CLINAFLOXACIN]																					MIC90 (Porphyromonas): 0.125 µg/mL (≈ 0.342 µM)
Cc1ncc([N+](=O)[O-])n1CCO [METRONIDAZOLE]	0.031 µg/mL (≈ 0.181 µM)	0.125 µg/mL (≈ 0.73 µM)	0.125 µg/mL (≈ 0.73 µM)	0.25 µg/mL (≈ 1.46 µM)	0.062 µg/mL (≈ 0.362 µM)	0.125 µg/mL (≈ 0.73 µM)	0.125 µg/mL (≈ 0.73 µM)	0.25 µg/mL (≈ 1.46 µM)	0.25 µg/mL (≈ 1.46 µM)	0.5 µg/mL (≈ 2.92 µM)	0.5 µg/mL (≈ 2.92 µM)	0.062 µg/mL (≈ 0.362 µM)	0.25 µg/mL (≈ 1.46 µM)	0.125 µg/mL (≈ 0.73 µM)	0.062 µg/mL (≈ 0.362 µM)	0.25 µg/mL (≈ 1.46 µM)	0.5 µg/mL (≈ 2.92 µM)	≤ 0.016 µg/mL	0.062 µg/mL (≈ 0.362 µM)	0.125 µg/mL (≈ 0.73 µM)	MIC (Prevotella intermedia): ≤ 0.016 µg/mL; MIC90 (Prevotella nigrescens): 0.5 µg/mL (≈ 2.92 µM); MIC50 (Hoylesella oralis): 0.25 µg/mL (≈ 1.46 µM); MIC50 (Prevotella oris): 0.5 µg/mL (≈ 2.92 µM); MIC (Prevotella oulorum): 0.25 µg/mL (≈ 1.46 µM); MIC [6]: 0.125 µg/mL (≈ 0.73 µM); MIC50 (Prevotella sp.): 0.25 µg/mL (≈ 1.46 µM); MIC90 (Prevotella sp.): 0.5 µg/mL (≈ 2.92 µM); MIC50 (Porphyromonas gingivalis): 0.062 µg/mL (≈ 0.362 µM); MIC90 (Porphyromonas gingivalis): 0.25 µg/mL (≈ 1.46 µM)
N#Cc1c(N2C[C@@H]3CCCN[C@@H]3C2)c(F)cc2c(=O)c(C(=O)O)cn(C3CC3)c12 [PRADOFLOXACIN]	0.062 µg/mL (≈ 0.156 µM)	0.062 µg/mL (≈ 0.156 µM)	0.062 µg/mL (≈ 0.156 µM)	0.25 µg/mL (≈ 0.631 µM)	0.062 µg/mL (≈ 0.156 µM)	0.125 µg/mL (≈ 0.315 µM)	0.062 µg/mL (≈ 0.156 µM)	0.125 µg/mL (≈ 0.315 µM)	0.125 µg/mL (≈ 0.315 µM)	0.125 µg/mL (≈ 0.315 µM)	0.25 µg/mL (≈ 0.631 µM)	0.062 µg/mL (≈ 0.156 µM)	0.125 µg/mL (≈ 0.315 µM)	0.062 µg/mL (≈ 0.156 µM)	0.062 µg/mL (≈ 0.156 µM)	0.062 µg/mL (≈ 0.156 µM)	0.25 µg/mL (≈ 0.631 µM)	0.031 µg/mL (≈ 0.0782 µM)	0.062 µg/mL (≈ 0.156 µM)	0.062 µg/mL (≈ 0.156 µM)	MIC (Prevotella denticola): 0.062 µg/mL (≈ 0.156 µM); MIC90 (Prevotella nigrescens): 0.25 µg/mL (≈ 0.631 µM); MIC (Hoylesella oralis): 0.062 µg/mL (≈ 0.156 µM); MIC50 (Hoylesella oralis): 0.062 µg/mL (≈ 0.156 µM); MIC50 (Prevotella oris): 0.062 µg/mL (≈ 0.156 µM); MIC (Prevotella oulorum): 0.031 µg/mL (≈ 0.0782 µM); MIC [6]: 0.125 µg/mL (≈ 0.315 µM); MIC50 (Prevotella sp.): 0.062 µg/mL (≈ 0.156 µM); MIC90 (Prevotella sp.): 0.25 µg/mL (≈ 0.631 µM); MIC50 (Porphyromonas gingivalis): 0.031 µg/mL (≈ 0.0782 µM); MIC90 (Porphyromonas gingivalis): 0.125 µg/mL (≈ 0.315 µM)

From ChEMBL document CHEMBL1255370, “Activity of pradofloxacin against Porphyromonas and Prevotella spp. Implicated in periodontal disease in dogs: susceptibility test data from a European multicenter study” (2008)
